The source made the active and inactive calls. The calls are words filed in the database; no cut-off is given here.

The target in series [1] is T1, fMet-Leu-Phe receptor (Homo sapiens, UniProt P21462).
T1 sequence (P21462 whole entry): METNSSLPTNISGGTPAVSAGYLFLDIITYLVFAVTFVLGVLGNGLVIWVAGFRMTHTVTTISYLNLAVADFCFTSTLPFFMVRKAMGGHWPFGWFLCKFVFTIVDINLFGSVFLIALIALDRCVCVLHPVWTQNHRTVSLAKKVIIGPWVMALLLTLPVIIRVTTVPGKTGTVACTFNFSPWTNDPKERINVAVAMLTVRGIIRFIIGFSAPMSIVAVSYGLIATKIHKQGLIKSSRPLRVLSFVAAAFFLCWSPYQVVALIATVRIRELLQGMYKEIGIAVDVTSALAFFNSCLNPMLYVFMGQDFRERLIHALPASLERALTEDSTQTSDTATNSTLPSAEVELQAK
The experiment in a line: Agonist activity at human FPR1 expressed in human HL60 cells assessed as induction of calcium mobilization. In kind it is functional, cell-based. Background: Calcium flux is commonly read through the fluorescence of an indicator in the cells.

Series [2] can be described thus: Metabolic stability in rat liver microsomes assessed as parent compound remaining at 10 uM preincubated for 10 mins followed by NADPH addition measured after 30 mins by liquid chromatographic method. It is filed as ADME, microsome. As to conditions: 0.5 h. For orientation: Liver microsomes are a subcellular fraction often used to study metabolism.
Series [3] addresses T2, N-formyl peptide receptor 2 (Homo sapiens, UniProt P25090).
T2 sequence (P25090 whole entry): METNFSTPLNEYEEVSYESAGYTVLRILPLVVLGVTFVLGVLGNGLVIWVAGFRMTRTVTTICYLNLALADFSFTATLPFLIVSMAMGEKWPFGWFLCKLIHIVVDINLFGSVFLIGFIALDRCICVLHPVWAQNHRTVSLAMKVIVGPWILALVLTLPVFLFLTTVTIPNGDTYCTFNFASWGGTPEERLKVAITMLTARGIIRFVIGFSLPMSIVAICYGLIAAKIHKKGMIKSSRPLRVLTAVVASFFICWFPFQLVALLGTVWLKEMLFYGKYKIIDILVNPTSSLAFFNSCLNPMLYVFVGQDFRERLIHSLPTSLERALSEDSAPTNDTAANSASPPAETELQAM
The experiment in a line: Agonist activity at human FPR2 expressed in human HL60 cells assessed as induction of calcium mobilization measured every 5 secs for 240 secs by Fluo-4-AM dye based fluorometric method. It is filed as functional, cell-based. The settings on record: read-out: EC50.

The target of series [4] is T3, N-formyl peptide receptor 2 (Homo sapiens) (UniProt P25090).
T3 sequence (whole entry): T2 sequence (P25090 whole entry)
As to the kind of experiment: Agonist activity at human FPR2 expressed in human HL60 cells assessed as induction of calcium mobilization measured every 5 secs for 240 secs by Fluo-4-AM dye based fluorometric method relative to WKYMVM. It is filed as functional, cell-based.

Series [5] has as its target T1, fMet-Leu-Phe receptor. The experiment in a line: Agonist activity at human FPR1 expressed in human HL60 cells assessed as induction of calcium mobilization measured every 5 secs for 240 secs by Fluo-4-AM dye based fluorometric method. In kind it is functional, cell-based. As to conditions: read-out: EC50.
Series [6] concerns the target T4, fMet-Leu-Phe receptor (Homo sapiens) (UniProt P21462).
T4 sequence (whole entry): T1 sequence (P21462 whole entry)
As to the kind of experiment: Agonist activity at human FPR1 expressed in human HL60 cells assessed as induction of calcium mobilization measured every 5 secs for 240 secs by Fluo-4-AM dye based fluorometric method relative to fMLF. In kind it is functional, cell-based.

Series [7] concerns the target T2, N-formyl peptide receptor 2. The experiment in a line: Agonist activity at FPR2 in human neutrophils assessed as induction of calcium mobilization measured every 5 secs for 240 secs by Fluo-4-AM dye based fluorometric method. The settings on record: read-out: EC50. In kind it is functional.
Series [8] is described as follows: Half life in rat liver microsomes at 10 uM preincubated for 10 mins followed by NADPH addition by liquid chromatographic method. It is filed as ADME, microsome.
A short description of series [9]: Intrinsic clearance in rat liver microsomes at 10 uM preincubated for 10 mins followed by NADPH addition by liquid chromatographic method. It is filed as ADME, microsome.
Series [10] relates to Microglia. The experiment in a line: Cytotoxicity against Sprague-Dawley rat primary microglia cells assessed as cell death at 0.5 to 10 uM after 24 hrs by LDH assay. In kind it is cell-based.
Series [11] has as its system Microglia. As to the kind of experiment: Cytotoxicity against Sprague-Dawley rat primary microglia cells assessed as reduction in cell viability at 0.5 to 10 uM after 24 hrs by MTT assay. In kind it is cell-based. A general note: Tetrazolium assays rely on reduction of a dye to a coloured formazan, in cell work by metabolically active cells.
In series [12] the test system is Microglia. As to the kind of experiment: Cytotoxicity against Sprague-Dawley rat primary microglia cells assessed as cell death at 50 uM after 24 hrs by LDH assay. In kind it is cell-based.
Series [13] deals with Microglia. The experiment in a line: Cytotoxicity against Sprague-Dawley rat primary microglia cells assessed as reduction in cell viability at 50 uM after 24 hrs by MTT assay. It is filed as cell-based.
The test system of series [14] is Microglia. As to the kind of experiment: Cytoprotection against LPS-induced cell death in Sprague-Dawley rat primary microglia cells at 1 to 5 uM pretreated for 1 hr followed by LPS stimulation for 24 hrs by LDH assay. It is filed as functional, cell-based.
Series [15] deals with Microglia. The experiment in a line: Cytoprotection against LPS-induced cell death in Sprague-Dawley rat primary microglia cells at 0.5 to 50 uM pretreated for 1 hr followed by LPS stimulation for 24 hrs by MTT assay. It is filed as functional, cell-based.
The subject of series [16] is Microglia. The experiment in a line: Proinflammatory activity in Sprague-Dawley rat primary microglia cells assessed as induction of NO level up to 10 uM after 24 hrs by Griess reagent based assay. It is filed as cell-based. In a few lines:
(§1)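 Rat primary cortical microglia (Sprague-Dawley pups, 1–2 days old, >95% Iba-1/CD11b-positive) given agonist without LPS for 24 h; WRW4 added 30 min before agonist where indicated. Supernatant NO measured with Griess reagent (540 nm, 10 min room temperature); TNF-α and IL-1β by ELISA. Values normalized to vehicle-treated cells (100%).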

For series [17], the system named is Microglia. The experiment in a line: Proinflammatory activity in Sprague-Dawley rat primary microglia cells assessed as induction of NO level up to 10 uM after 24 hrs in presence of FPR2 antagonist WRW4 by Griess reagent based assay. It is filed as cell-based. The gist of the method: as §1
In series [18] the test system is Microglia. As to the kind of experiment: Anti-inflammatory activity in Sprague-Dawley rat primary microglia cells assessed as inhibition of LPS-induced NO level up to 10 uM pretreated for 1 hr followed by LPS stimulation for 24 hrs by Griess reagent based assay. In kind it is functional, cell-based. In a few lines:
(§2)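 Primary microglia from cortices of 1–2-day-old Sprague-Dawley rats, shaken off mixed cultures at day 9 in vitro, >95% Iba-1/CD11b-positive, used 2 days after plating. Agonist added 1 h before LPS (E. coli 0111:B4, 100 ng/ml) for 24 h; WRW4 given 30 min before agonist where stated. Medium NO by Griess reaction (540 nm); TNF-α and IL-1β by ELISA. Data as % of vehicle-treated control.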

Series [19] has as its system Microglia. As to the kind of experiment: Proinflammatory activity in Sprague-Dawley rat primary microglia cells assessed as induction of IL-1beta level up to 10 uM after 24 hrs by ELISA. In kind it is cell-based. In a few lines: as §1
Series [20] deals with Microglia. The experiment in a line: Proinflammatory activity in Sprague-Dawley rat primary microglia cells assessed as induction of TNFalpha level up to 10 uM after 24 hrs by ELISA. In kind it is cell-based. In a few lines: as §1
For series [21], the system named is Microglia. As to the kind of experiment: Proinflammatory activity in Sprague-Dawley rat primary microglia cells assessed as induction of IL-1beta level up to 10 uM after 24 hrs in presence of FPR2 antagonist WRW4 by ELISA. In kind it is cell-based. The gist of the method:
as §1

Series [22] concerns Microglia. As to the kind of experiment: Proinflammatory activity in Sprague-Dawley rat primary microglia cells assessed as induction of TNFalpha level up to 10 uM after 24 hrs in presence of FPR2 antagonist WRW4 by ELISA. In kind it is cell-based. The gist of the method:
as §1

Series [23] relates to Microglia. The experiment in a line: Anti-inflammatory activity in Sprague-Dawley rat primary microglia cells assessed as inhibition of LPS-induced IL-1beta level up to 10 uM pretreated for 1 hr followed by LPS stimulation for 24 hrs by ELISA. In kind it is functional, cell-based. In a few lines: as §2
Series [24] relates to Microglia. As to the kind of experiment: Anti-inflammatory activity in Sprague-Dawley rat primary microglia cells assessed as inhibition of LPS-induced TNFalpha level up to 10 uM pretreated for 1 hr followed by LPS stimulation for 24 hrs by ELISA. It is filed as functional, cell-based. The gist of the method: as §2
Series [25] has as its system Microglia. As to the kind of experiment: Anti-inflammatory activity in Sprague-Dawley rat primary microglia cells assessed as inhibition of LPS-induced IL-1beta level up to 10 uM pretreated for 1 hr followed by LPS stimulation for 24 hrs in presence of FPR2 antagonist WRW4 by ELISA. It is filed as functional, cell-based. The gist of the method: as §2
For series [26], the system named is Microglia. The experiment in a line: Anti-inflammatory activity in Sprague-Dawley rat primary microglia cells assessed as inhibition of LPS-induced TNFalpha level up to 10 uM pretreated for 1 hr followed by LPS stimulation for 24 hrs in presence of FPR2 antagonist WRW4 by ELISA. In kind it is functional, cell-based. The gist of the method:
as §2

Series [27] concerns Microglia. The experiment in a line: Anti-inflammatory activity in Sprague-Dawley rat primary microglia cells assessed as inhibition of LPS-induced IL-1beta level at 0.05 to 0.1 uM pretreated for 1 hr followed by LPS stimulation for 24 hrs by ELISA. It is filed as functional, cell-based. The gist of the method: as §2
For series [28], the system named is Microglia. The experiment in a line: Anti-inflammatory activity in Sprague-Dawley rat primary microglia cells assessed as inhibition of LPS-induced TNFalpha level at 0.05 to 0.1 uM pretreated for 1 hr followed by LPS stimulation for 24 hrs by ELISA. In kind it is functional, cell-based. The gist of the method: as §2
A short description of series [29]: Efflux ratio of apparent permeability in hCMEC/D3 cells at 5 to 10 uM after 2 hrs by UV-spectroscopic method. It is filed as ADME, cell-based. As to conditions: human, hcmec/d3, 2 h.
Series [30] deals with T3, N-formyl peptide receptor 2 (Homo sapiens). The experiment in a line: Agonist activity at FPR2 in human neutrophils assessed as induction of calcium mobilization measured every 5 secs for 240 secs by Fluo-4-AM dye based fluorometric method relative to fMLF.

The EC50 is the concentration giving half of the maximal effect. Consider `COc1ccc(NC(=O)N[C@@H](Cc2c[nH]c3ccccc23)C(=O)NCC2(c3ccc(OC)cn3)CCCCC2)cc1`, for which the EC50 in series [1] stood at 260 nM. In [2], the Stability is recorded as 4%.

`N#Cc1ccc(C[C@H](NC(=O)Nc2ccc(F)cc2)C(=O)NCC2(c3ccc(F)c(Cl)c3)CC2)cc1`: the results for the EC50 in series [3], in [5] and in series [7] were 3900 nM, 5200 nM and 190 nM, respectively. Besides, the Efficacy in series [4] was 80%; in [6] it was 55%; in series [30] it was 130%. In addition, in [2], the Stability was 33%. The t1/2 in series [8] was determined as 48 min. Moreover, in [9], the “Microsomal intrinsic clearance (CLint)” value was determined as 14.4 µL/min/mg. The Activity result is “Non-Toxic” in [10]; “Non-Toxic” in [11]; “Toxic” in series [12]; “Toxic” in series [13]; “Non-Toxic” in [16]; “Non-Toxic” in series [17]. The Activity entry in series [19], in [20], in series [21] and in series [22] was “Non-Toxic” each time. Also, the result in [14] was Active. Besides, the result in series [15] was inactive. Moreover, the inhibition entry in [18], in series [25], in [26], in series [27] and in series [28] was “inactive” throughout. In addition, the inhibition result in [23] and in series [24] was “Active” throughout. The Ratio in [29] came out at 2.6.

Source of the values: ChEMBL document CHEMBL4130539, “Novel ureidopropanamide based N-formyl peptide receptor 2 (FPR2) agonists with potential application for central nervous system disorders characterized by neuroinflammation” (Eur J Med Chem, 2017).
